The sample as a whole holds a higher share of hits than the screen did.
Dynein transport – inhibitors of GR-EGFP nuclear translocation, primary screen, dynein cargo transport inhibitor project, imaging, high-content, 3617.4 mouse cells. test concentration mostly 20 µM; stimulated with dexamethasone, 1 µM; stronger effect = lower value. z-score, hits read low. actives 0.47% (n = 220,000). AID 1381, 2008;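 active = plate z-score of nuclear minus cytoplasmic receptor signal below a set negative limit, without overly bright fluorescence or cell loss, cut at about -3.5 in these data, passing the limit was not always enough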;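 also: z-score of nuclear minus cytoplasmic ring GR-EGFP intensity difference per well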
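Buffer or medium: tet-free, stripped-serum medium; reagent: dexamethasone at 1.0 µM final, 30 min; incubation: 48 h induction, 1 h compound, 30 min dex at 37 °C; measured by: formaldehyde fixation, Hoechst nuclear stain, 10x automated fluorescence imaging; read-out: nuclear-to-cytoplasmic GR-EGFP distribution per well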
L major viab – Leishmania major promastigote growth inhibition, primary screen. Leishmania major promastigotes, resazurin fluorescence viability. inhibition, % at 10 µM. actives 9% (n = 200,000). AID 1063, 2008; in the data active = inhibition above about 50%;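 also: promastigotes grown with compound for 44 hours at 28 °C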
T cruzi inh – inhibitors of intracellular T. cruzi growth, primary screen, luminescence, NIH3T3 host cells. T. cruzi beta-gal in NIH3T3, 90 h. inhibition, % (no concentration beside the values). actives 1.4% (n = 300,000). AID 1885, 2009;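 active = mean inhibition across valid replicates above about 55%, limit read from the data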;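 also: signal also drops with host cell toxicity which is not excluded here; higher percent means less beta-gal luminescence so fewer parasites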
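Material: NIH/3T3 host cells with β-galactosidase reporter T. cruzi; Input: 5,000 host fibroblasts per well; Medium: DMEM, 2% fetal bovine serum; Compound: 50 nL DMSO compound solution per well; Schedule: 3 h host attachment, then at least 90 h co-culture; Detection: luminescent β-galactosidase signal after 60 min lysis.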
UPR CHOP act – activators of apoptotic CHOP UPR arm, primary screen, cell-based, CHO-CHOP luciferase reporter, luminescence, uHTS; UPR activation; percent of tunicamycin response over DMSO baseline; activation, % at 10 µM; actives 0.34% (n = 330,000); AID 449763, 2010;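 active = at 10 µM dose, activation of 40% or more, normalized to positive control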
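Assay system: CHO cells with stable CHOP pathway luciferase reporter; Buffer or medium: F12 plus 10% serum; Times: 16-18 h cell attachment, then 6 h compound exposure, 37 °C; Signal: luciferase luminescence; Read-out basis: percent activation relative to tunicamycin control; Control set: tunicamycin high control, DMSO low control.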
XBP1 UPR activ – activators of adaptive XBP1 UPR arm, primary screen, cell-based, CHO-XBP1 luciferase reporter, luminescence, uHTS; IRE1-XBP1 UPR activation; percent of tunicamycin response, DMSO as zero; activation, % at 20 µM; actives 0.33% (n = 330,000);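 active = versus positive control, 20 µM dose yields 30% or more activation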
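Assay system: IRE1-XBP1 luciferase reporter CHO line. Input: 1000 cells/well. Buffer or medium: F12 with 10% serum. Doses: 20 µM, 1% DMSO. Times: overnight seeding at 37 °C, 6 h compound treatment at 37 °C. Technique: Steady-Glo luciferase glow luminescence, 10 min after reagent addition.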
CHOP inh – inhibitors of CHOP promoter induction, primary screen, cell-based, unfolded protein response, luciferase reporter | CHO-K1 CHOP-promoter luciferase, tunicamycin-induced, 15-18 h | inhibition, % at 10 µM | actives 3.8% (n = 220,000) | AID 2732, 2010;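 active = compounds that reduced the stress-induced luciferase reporter signal by more than about 70% of percent inhibition, limit read from the data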
Of the large screens only hits and unclear results are named; the others gave an inactive call.

CCc1cccc2c(C(=O)CN3C(=O)NC(C)(c4cccc5ccccc45)C3=O)c[nH]c12 (configuration not stated)	L major viab 63, T cruzi inh 66
COc1ccccc1N=Nc1nc(-c2ccccc2)c(-c2ccccc2)[nH]1	L major viab 67 (no result: UPR CHOP act, XBP1 UPR activ)
CCN1CCCC1CNCc1cc(OC)c(OC)c(OC)c1 (configuration not stated)	none
CCCC(=O)N(CCN1CCOCC1)c1nc2c(OC)ccc(OC)c2s1	none (no result: Dynein transport, L major viab, CHOP inh)
CCCCCCOC(=O)C[N+](C)(C)CCOC1CC2CCC1(C)C2(C)C (configuration not stated)	L major viab 100, T cruzi inh 72
N#CC1=C(N)SC(N)=C(C#N)C1CCc1ccccc1	none
Cn1ccnc1SCC(=O)Nc1cccc(S(=O)(=O)N2CCCCC2)c1	none
OCCC1CN(Cc2nc3ccccc3s2)CCN1CCc1ccccc1 (configuration not stated)	L major viab 84
CCOC(=O)c1c(C)[nH]c(C)c1C(=O)COC(=O)Cc1ccc(OC)c(OC)c1	none (no result: Dynein transport, L major viab, T cruzi inh, CHOP inh)
O=C(CSc1nncn1-c1ccccc1F)NC1CC1	none (no result: Dynein transport, L major viab, T cruzi inh, CHOP inh)
O=C(CN(C1CCCCC1)C1CCCCC1)N1CCc2ccccc2C1	L major viab 64, CHOP inh 87
CCc1ccc(NC(=O)C2(c3ccccc3)CC2(Cl)Cl)cc1 (configuration not stated)	L major viab 96
CCc1cc2c(COC(=O)c3c(C)noc3C)cc(=O)oc2cc1O	L major viab 85.5, CHOP inh 95.3
CC(C)(C)OC(=O)N1CCC(c2cc(=O)n3[nH]c(-c4ccc(Cl)cc4)cc3n2)CC1	CHOP inh 70
COc1ccc(N=Nc2nc(-c3ccccc3)c(-c3ccccc3)[nH]2)cc1	L major viab 87
CC1=C(CC(=O)NCC(=O)NCC(=O)O)c2cc(F)ccc2/C1=C/c1ccc(S(C)=O)cc1 (configuration not stated)	none (no result: Dynein transport, L major viab, CHOP inh)
CCOC(=O)c1sc(NC(=O)CSc2nnnn2-c2ccccc2)nc1C	CHOP inh 85
CC1CCCC/C1=N/Nc1ccc([N+](=O)[O-])cc1[N+](=O)[O-] (configuration not stated)	none
CC1CCCN(Cc2cccc(Oc3ccccc3)c2)C1 (configuration not stated)	L major viab 100
COc1ccc(OC)c(/C=C/C(=O)N(C)CC(=O)Nc2cc(C)ccc2C)c1	L major viab 87
COC(=O)c1cc2ccsc2n1CC(=O)Nc1ccc(N(C)C)cc1	T cruzi inh 55
O=C(CN1CCOCC1)Nc1cccc(S(=O)(=O)N2CCCCCC2)c1	none
Cc1onc(-c2ccccc2)c1C(=O)NC1CC1	none (no result: Dynein transport, L major viab, T cruzi inh, CHOP inh)
Cc1nn(C)c(C)c1S(=O)(=O)N1CCCC(C(=O)N2CCN(c3ccc(Cl)cc3)CC2)C1 (configuration not stated)	none
CC(=O)Nc1ccc(S(=O)(=O)Nc2nc3ccccc3nc2Nc2ccc(O)c(C(=O)O)c2)cc1	none (no result: Dynein transport, L major viab, CHOP inh)
O=C(/C=C/c1c(Cl)cccc1Cl)Nc1ccncc1	L major viab 98
CCN(CC)C(=O)c1sc(N)c(C#N)c1C	none
O=S(=O)(Nc1cc2nc3ccccc3nc2n1Cc1ccccc1)c1ccc(Cl)cc1	CHOP inh 93 (no result: UPR CHOP act, XBP1 UPR activ)
CCOC(=O)C(NC(C)=O)C(O)c1ccc([N+](=O)[O-])cc1 (configuration not stated)	none
Clc1nc(Cl)nc(-c2cn(-c3ccccc3)c3ccccc23)n1	none (no result: L major viab)
CC(C)Nc1nc(NC(C)C)nc(SCC(N)=O)n1	none
CCOc1ccc2[nH]c3c(N4CCN(c5ccccn5)CC4)ncnc3c2c1	none
O=c1c2c(nc3c(-c4ccc(Cl)cc4)c[nH]n13)CCCC2	L major viab 100
Cc1ccc2sc(N(CCCN(C)C)C(=O)c3ccc(S(=O)(=O)N(C)C4CCCCC4)cc3)nc2c1C	T cruzi inh 59 (no result: Dynein transport, L major viab, CHOP inh)
COc1ccccc1NC(=O)Nc1nc(CC(=O)N2CCN(c3ccccc3F)CC2)cs1	none (no result: Dynein transport, L major viab, CHOP inh)
CCOCCCNC(=S)NCCNc1nc2c(C)cccc2cc1C#N	T cruzi inh 55.4
O=c1c2ccccc2sn1-c1ccc(F)cc1	none (no result: Dynein transport, L major viab, T cruzi inh, CHOP inh)
CCN(Cc1ccccc1)C(=O)C1CCN(Cc2ccc(SC)cc2)CC1	L major viab 88
CC(=O)c1ccc(NC(=O)COC(=O)c2ccccc2Nc2ccccc2)cc1	none
Cc1ccc2[nH]c(=O)c(CN(CC3CCCO3)C(=O)c3ccncc3)cc2c1 (configuration not stated)	L major viab 70
Cc1c(Cl)cccc1-n1c(SCC(=O)NCc2ccccc2Cl)nnc1-c1ccncc1	L major viab 100
O=C1OCC/C1=C\OCCCO/C=C1\CCOC1=O	none (no result: L major viab)
CC1CCCN(S(=O)(=O)c2ccc(NC(=O)C3CCN(C(=O)c4ccco4)CC3)cc2)C1 (configuration not stated)	none (no result: Dynein transport, L major viab, CHOP inh)
COc1ccc(Cc2[nH]n3c(=O)cc(C(C)C)nc3c2-c2ccccc2)cc1	L major viab 97
Cc1cccc2cc(CN(CCCN(C)C)C(=S)NCCc3ccccc3)c(=O)[nH]c12	L major viab 65, T cruzi inh 62
Cc1ccc(C(=O)OCC(=O)Nc2ccccc2Sc2ccccc2)cc1C	L major viab 62.4
O=C(CNC(=O)c1ccccc1F)N/N=C/c1ccc2c(c1)OCO2	none (no result: Dynein transport, L major viab, CHOP inh)
Cc1ccc(Cn2c(CN(C)Cc3ccccc3)nc3c2c(=O)n(C)c(=O)n3C)cc1	L major viab 73
O=c1c(S(=O)(=O)c2ccc(Cl)cc2)cn(Cc2ccccc2)c2ccc(F)cc12	L major viab 91.0
O=C(Cc1ccc(Br)cc1)Nc1cccc(S(=O)(=O)N2CCOCC2)c1	none (no result: Dynein transport, L major viab, T cruzi inh, CHOP inh)
COc1ccc(Nc2nc(-c3ccccc3)nc3ccccc23)c(OC)c1	T cruzi inh 65
N#CC1=C(N)Nc2nc3ccccc3n2C1c1ccc(Cl)cc1 (configuration not stated)	L major viab 77, CHOP inh 90
CCOCCCNC(=O)c1ccc(OC2CCN(C(C)=O)CC2)c(OC)c1	none (no result: Dynein transport, L major viab, CHOP inh)
O=C(CCc1ccc(O)cc1)c1c(O)cc(O)cc1O[C@@H]1O[C@H](CO)[C@@H](O)[C@H](O)[C@H]1O	none (no result: Dynein transport, L major viab, CHOP inh)
COc1ccc(C2Nc3ccccc3C(=O)N2NC(C)=O)c(OC)c1 (configuration not stated)	none (no result: Dynein transport, L major viab, CHOP inh)
N#CN1CCC(NS(=O)(=O)c2ccc(C(F)(F)F)cc2)CC1	none (no result: Dynein transport, L major viab, T cruzi inh, CHOP inh)
OCCN1CCN(c2ncnc3sc(-c4ccccc4)cc23)CC1	T cruzi inh 62
O=C(CCc1ccccc1)NNC(=O)c1ccncc1	none (no result: Dynein transport, L major viab, T cruzi inh, CHOP inh)
O=C1C2CCCN2C(=O)N1CCCCN1CCN(c2ccccc2)CC1 (configuration not stated)	none

Compound activity deposited in PubChem BioAssay by several laboratories.
